Experimental data published in ChEMBL document CHEMBL5506014, “Monophosphoryl Lipid A-Rhamnose Conjugates as a New Class of Vaccine Adjuvants” (J Med Chem, 2024).
The source made the active and inactive calls.

Columns and labels:
Format in all cases: functional, organism-based
Details in all cases: time 38.0 day
[1] = tested on: Mus musculus; test: Immuno-adjuvant activity in sc dosed C57BL/6J mouse model assessed as increase in IgG antibody administered on day 1, 15, 22, and 29 and measured on day 27, 31 and 38 by ELISA analysis
Method in brief: (§1)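 Female C57BL/6 mice, 6−8 weeks old, were given s.c. 0.1 mL doses of KLH-sTn (8.0 μg sTn antigen). The conjugate was mixed 1:1 with PBS, Alum, or a liposomal adjuvant. Liposomes were MPLA-Rha conjugate:DSPC:cholesterol at a 10:65:50 molar ratio, hydrated in 20 mM HEPES pH 7.5 with 150 mM NaCl. Pre-immunization day 0 blood served as blank.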

[2] = tested on: Mus musculus; test: Immuno-adjuvant activity in sc dosed C57BL/6J mouse model assessed as increase in IgM antibody level administered on day 1, 15, 22, and 29 and measured on day 27, 31 and 38 by ELISA analysis; method in brief: as §1
[3] = tested on: Mus musculus; test: Immuno-adjuvant activity in sc dosed C57BL/6J mouse model assessed as increase in anti-KLH IgM antibodies level administered on day 1, 15, 22, and 29 and measured on day 27, 31 and 38 by ELISA analysis; method in brief: as §1
[4] = tested on: Mus musculus; test: Immuno-adjuvant activity in sc dosed C57BL/6J mouse model assessed as increase in anti-KLH total antibodies level administered on day 1, 15, 22, and 29 and measured on day 27, 31 and 38 by ELISA analysis; method in brief: as §1
[5] = tested on: Mus musculus; test: Immuno-adjuvant activity in sc dosed C57BL/6J mouse model assessed as increase in anti-KLH IgG antibodies level administered on day 1, 15, 22, and 29 and measured on day 27, 31 and 38 by ELISA analysis; method in brief: as §1
[6] = tested on: Mus musculus; test: Immuno-adjuvant activity in sc dosed C57BL/6J mouse model assessed as increase in anti-sTn IgG antibodies level administered on day 1, 15, 22, and 29 and measured on day 27, 31 and 38 by ELISA analysis; method in brief: as §1
[7] = tested on: Mus musculus; test: Immuno-adjuvant activity in sc dosed C57BL/6J mouse model assessed as increase in anti-KLH antibodies level administered on day 1, 15, 22, and 29 and measured on day 27, 31 and 38 by ELISA analysis; method in brief: as §1

Measured: Activity

CCCCCCCCCCCC(=O)O[C@H](CCCCCCCCCCC)CC(=O)N[C@H]1[C@H](OC[C@H]2O[C@@H](OCCNC(=O)CCO[C@H]3O[C@@H](C)[C@H](O)[C@@H](O)[C@H]3O)[C@H](NC(=O)C[C@@H](CCCCCCCCCCC)OC(=O)CCCCCCCCCCC)[C@@H](OC(=O)C[C@H](O)CCCCCCCCC)[C@@H]2O)O[C@H](CO)[C@@H](OP(=O)(O)O)[C@@H]1OC(=O)C[C@H](O)CCCCCCCCC
active: [1] | [2] | [3] | [4] | [5]

CCCCCCCCCCCC(=O)O[C@H](CCCCCCCCCCC)CC(=O)N[C@H]1[C@H](OC[C@H]2O[C@@H](OC)[C@H](NC(=O)C[C@@H](CCCCCCCCCCC)OC(=O)CCCCCCCCCCC)[C@@H](OC(=O)C[C@H](O)CCCCCCCCC)[C@@H]2O)O[C@H](CNC(=O)CCO[C@H]2O[C@@H](C)[C@H](O)[C@@H](O)[C@H]2O)[C@@H](OP(=O)(O)O)[C@@H]1OC(=O)C[C@H](O)CCCCCCCCC
active: [1] | [2]

CCCCCCCCCCCC(=O)O[C@H](CCCCCCCCCCC)CC(=O)N[C@H]1[C@H](OC[C@H]2O[C@@H](OCCNC(=O)CCO[C@@H]3O[C@@H](C)[C@H](O)[C@@H](O)[C@H]3O)[C@H](NC(=O)C[C@@H](CCCCCCCCCCC)OC(=O)CCCCCCCCCCC)[C@@H](OC(=O)C[C@H](O)CCCCCCCCC)[C@@H]2O)O[C@H](CO)[C@@H](OP(=O)(O)O)[C@@H]1OC(=O)C[C@H](O)CCCCCCCCC
active: [1] | [2] | [3] | [4] | [5] | [6] | [7]

CCCCCCCCCCCC(=O)O[C@H](CCCCCCCCCCC)CC(=O)N[C@H]1[C@H](OC[C@H]2O[C@@H](OC)[C@H](NC(=O)C[C@@H](CCCCCCCCCCC)OC(=O)CCCCCCCCCCC)[C@@H](OC(=O)C[C@H](O)CCCCCCCCC)[C@@H]2O)O[C@H](CNC(=O)CCO[C@@H]2O[C@@H](C)[C@H](O)[C@@H](O)[C@H]2O)[C@@H](OP(=O)(O)O)[C@@H]1OC(=O)C[C@H](O)CCCCCCCCC
active: [1] | [2] | [6] | [7]
